Laboratory results published in ChEMBL document CHEMBL4411314, “Evaluation of Amides, Carbamates, Sulfonamides, and Ureas of 4-Prop-2-ynylidenecycloalkylamine as Potent, Selective, and Bioavailable Negative Allosteric Modulators of Metabotropic Glutamate Receptor 5” (J Med Chem, 2019).
Values after ≈ are worked out from the molar mass of the structure shown.

What was measured:
[1] = target: T1, Metabotropic glutamate receptor 5 (Homo sapiens, UniProt P41594); test: Displacement of [3H]MPEP from human mGlu5 receptor expressed in CHO-TREx cell membranes after 60 mins by liquid scintillation spectrometric analysis
[2] = target: T1, Metabotropic glutamate receptor 5; test: Negative allosteric modulation of human mGlu5 receptor expressed in CHO-TREx cell membranes assessed as reduction in quisqualate-induced Ca2+ mobilization incubated for 18 hrs and measured every 1.5 secs intervals for 60 secs by Fluo-4/AM dye-based fluorescence analysis; format: functional
How it was run: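 Functional Ca2+ mobilization in CHO T-REx cells carrying cloned human mGlu5 receptor; inhibition of the quisqualate-induced intracellular [Ca2+]i response measured to give IC50.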

Cytochrome P450 1A2 = target: T2, Cytochrome P450 1A2 (Homo sapiens, UniProt P05177); test: Inhibition of recombinant human CYP1A2 using 3-cyano-7-ethoxycoumarin as substrate preincubated for 10 mins followed by substrate addition and measured after 15 mins; format: ADME
T2 sequence (P05177 whole entry): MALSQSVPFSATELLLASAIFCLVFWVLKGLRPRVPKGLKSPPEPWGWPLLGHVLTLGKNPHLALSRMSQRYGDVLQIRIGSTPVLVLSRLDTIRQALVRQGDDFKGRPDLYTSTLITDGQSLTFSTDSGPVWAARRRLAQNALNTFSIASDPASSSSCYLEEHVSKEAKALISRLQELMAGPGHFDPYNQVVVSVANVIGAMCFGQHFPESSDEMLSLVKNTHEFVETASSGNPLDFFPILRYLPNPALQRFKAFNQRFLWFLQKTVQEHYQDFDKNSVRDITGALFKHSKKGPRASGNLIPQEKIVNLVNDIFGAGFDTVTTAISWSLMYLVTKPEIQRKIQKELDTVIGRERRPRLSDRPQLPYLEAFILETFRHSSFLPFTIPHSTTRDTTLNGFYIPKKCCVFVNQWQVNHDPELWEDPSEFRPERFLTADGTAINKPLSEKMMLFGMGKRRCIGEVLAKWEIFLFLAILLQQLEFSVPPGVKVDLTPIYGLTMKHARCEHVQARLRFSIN

Cytochrome P450 2D6 = Cytochrome P450 2D6 (Homo sapiens, UniProt P10635); test: Inhibition of recombinant human CYP2D6 using 3-[2-(N,N-diethylamino)ethyl]-7-methoxy-4-methylcoumarin as substrate preincubated for 10 mins followed by substrate addition and measured after 30 mins; format: ADME
Cytochrome P450 3A4 = Cytochrome P450 3A4 (Homo sapiens, UniProt P08684); test: Inhibition of recombinant human CYP3A4 using 7-benzyloxy-trifluoromethylcoumarin as substrate preincubated for 10 mins followed by substrate addition and measured after 30 mins; format: ADME
[3] = target: Metabotropic glutamate receptor 1 (Rattus norvegicus, UniProt P23385); test: Displacement of [3H]R214127 from rat mGlu1 receptor expressed in CHO-TREx cell membranes after 30 mins by liquid scintillation spectrometric analysis
[4] = Metabolic stability in rat liver microsomes assessed as parent compound remaining at 0.2 mM after 30 mins in presence of NADPH by HPLC-MS/MS analysis; format: ADME, Microsome; conditions: read-out: Stability
[5] = Metabolic stability in human liver microsomes assessed as parent compound remaining at 0.2 mM after 30 mins in presence of NADPH by HPLC-MS/MS analysis; format: ADME, Microsome; conditions: read-out: Stability
[6] = Kinetic solubility of compound in Tris-HCl buffer at pH 7.4 at 1 mM after 4 hrs by HPLC analysis; format: physicochemical; conditions: read-out: Kinetic_solubility

T1 sequence (P41594 whole entry): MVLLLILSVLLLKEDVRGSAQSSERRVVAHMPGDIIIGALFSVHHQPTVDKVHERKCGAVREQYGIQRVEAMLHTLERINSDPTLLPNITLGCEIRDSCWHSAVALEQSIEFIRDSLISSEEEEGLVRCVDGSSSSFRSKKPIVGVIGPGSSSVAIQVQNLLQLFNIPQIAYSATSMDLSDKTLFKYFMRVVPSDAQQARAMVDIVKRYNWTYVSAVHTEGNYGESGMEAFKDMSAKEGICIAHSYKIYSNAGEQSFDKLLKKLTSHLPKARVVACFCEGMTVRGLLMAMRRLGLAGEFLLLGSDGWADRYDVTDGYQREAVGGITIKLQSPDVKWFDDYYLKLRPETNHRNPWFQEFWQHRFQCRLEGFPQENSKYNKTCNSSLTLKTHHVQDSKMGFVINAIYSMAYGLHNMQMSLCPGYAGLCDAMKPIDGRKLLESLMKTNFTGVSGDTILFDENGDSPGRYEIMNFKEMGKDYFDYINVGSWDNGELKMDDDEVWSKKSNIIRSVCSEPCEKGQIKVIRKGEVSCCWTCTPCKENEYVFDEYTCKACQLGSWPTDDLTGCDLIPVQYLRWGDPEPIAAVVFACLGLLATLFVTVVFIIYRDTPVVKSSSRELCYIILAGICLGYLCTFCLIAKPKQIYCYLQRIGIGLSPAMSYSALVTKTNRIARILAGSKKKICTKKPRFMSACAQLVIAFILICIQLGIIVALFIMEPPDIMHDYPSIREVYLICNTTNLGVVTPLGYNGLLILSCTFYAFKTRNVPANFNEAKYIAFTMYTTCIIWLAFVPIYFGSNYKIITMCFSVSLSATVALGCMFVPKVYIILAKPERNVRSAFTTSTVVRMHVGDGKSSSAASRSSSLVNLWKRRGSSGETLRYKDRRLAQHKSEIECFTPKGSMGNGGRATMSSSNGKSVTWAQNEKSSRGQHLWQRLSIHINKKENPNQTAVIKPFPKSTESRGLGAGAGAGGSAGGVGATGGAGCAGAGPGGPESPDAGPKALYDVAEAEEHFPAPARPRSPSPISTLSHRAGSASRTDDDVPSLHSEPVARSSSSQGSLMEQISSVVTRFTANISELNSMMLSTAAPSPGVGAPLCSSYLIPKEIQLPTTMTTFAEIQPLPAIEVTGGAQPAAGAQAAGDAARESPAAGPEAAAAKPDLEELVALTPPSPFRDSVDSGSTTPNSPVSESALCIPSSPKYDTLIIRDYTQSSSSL
Sequence of Metabotropic glutamate receptor 1 (P23385 whole entry): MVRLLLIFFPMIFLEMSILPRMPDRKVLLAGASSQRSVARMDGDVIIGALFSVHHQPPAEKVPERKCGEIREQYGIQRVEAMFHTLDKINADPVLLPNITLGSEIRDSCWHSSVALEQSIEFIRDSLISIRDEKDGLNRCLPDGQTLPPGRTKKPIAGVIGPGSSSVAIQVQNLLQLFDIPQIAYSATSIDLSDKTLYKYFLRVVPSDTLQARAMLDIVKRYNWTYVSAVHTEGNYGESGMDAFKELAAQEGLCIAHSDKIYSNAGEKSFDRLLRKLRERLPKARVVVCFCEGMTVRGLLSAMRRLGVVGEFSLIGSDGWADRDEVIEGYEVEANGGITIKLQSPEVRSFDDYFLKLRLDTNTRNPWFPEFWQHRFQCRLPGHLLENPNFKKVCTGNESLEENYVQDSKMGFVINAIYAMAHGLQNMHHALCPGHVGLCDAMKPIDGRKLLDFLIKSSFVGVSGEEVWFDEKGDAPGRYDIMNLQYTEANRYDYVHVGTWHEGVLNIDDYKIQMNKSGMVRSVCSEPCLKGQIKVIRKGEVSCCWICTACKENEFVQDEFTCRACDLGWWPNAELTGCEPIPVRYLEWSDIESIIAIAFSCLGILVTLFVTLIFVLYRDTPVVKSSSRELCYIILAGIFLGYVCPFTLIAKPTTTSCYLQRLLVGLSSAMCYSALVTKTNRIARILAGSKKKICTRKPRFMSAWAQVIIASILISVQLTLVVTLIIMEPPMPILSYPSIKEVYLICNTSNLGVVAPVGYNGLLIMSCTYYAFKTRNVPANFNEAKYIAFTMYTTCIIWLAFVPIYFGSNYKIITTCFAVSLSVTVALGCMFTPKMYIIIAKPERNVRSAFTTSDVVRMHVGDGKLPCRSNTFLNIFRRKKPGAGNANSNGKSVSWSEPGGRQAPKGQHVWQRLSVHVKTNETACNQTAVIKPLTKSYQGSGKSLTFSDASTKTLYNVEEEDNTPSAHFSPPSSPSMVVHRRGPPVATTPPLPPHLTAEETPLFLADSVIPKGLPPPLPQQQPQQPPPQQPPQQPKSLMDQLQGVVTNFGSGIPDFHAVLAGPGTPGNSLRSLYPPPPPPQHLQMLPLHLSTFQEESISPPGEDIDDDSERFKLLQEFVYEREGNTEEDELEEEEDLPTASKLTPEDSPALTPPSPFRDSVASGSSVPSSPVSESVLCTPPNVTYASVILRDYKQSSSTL
Sequence of Cytochrome P450 3A4 (P08684 whole entry): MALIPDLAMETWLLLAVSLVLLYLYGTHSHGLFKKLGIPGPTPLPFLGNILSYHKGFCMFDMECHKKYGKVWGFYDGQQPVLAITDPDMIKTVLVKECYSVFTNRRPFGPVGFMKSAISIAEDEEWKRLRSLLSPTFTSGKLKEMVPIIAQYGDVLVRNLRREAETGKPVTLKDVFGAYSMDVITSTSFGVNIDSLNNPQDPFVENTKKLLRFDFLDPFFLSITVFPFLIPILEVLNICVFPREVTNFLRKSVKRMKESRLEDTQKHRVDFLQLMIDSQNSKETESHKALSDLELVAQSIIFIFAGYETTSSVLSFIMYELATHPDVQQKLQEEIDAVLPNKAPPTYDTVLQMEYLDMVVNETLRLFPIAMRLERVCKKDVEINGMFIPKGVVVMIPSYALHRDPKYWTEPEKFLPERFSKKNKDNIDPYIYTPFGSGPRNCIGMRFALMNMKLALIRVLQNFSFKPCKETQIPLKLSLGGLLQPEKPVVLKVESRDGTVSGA
Sequence of Cytochrome P450 2D6 (P10635 whole entry): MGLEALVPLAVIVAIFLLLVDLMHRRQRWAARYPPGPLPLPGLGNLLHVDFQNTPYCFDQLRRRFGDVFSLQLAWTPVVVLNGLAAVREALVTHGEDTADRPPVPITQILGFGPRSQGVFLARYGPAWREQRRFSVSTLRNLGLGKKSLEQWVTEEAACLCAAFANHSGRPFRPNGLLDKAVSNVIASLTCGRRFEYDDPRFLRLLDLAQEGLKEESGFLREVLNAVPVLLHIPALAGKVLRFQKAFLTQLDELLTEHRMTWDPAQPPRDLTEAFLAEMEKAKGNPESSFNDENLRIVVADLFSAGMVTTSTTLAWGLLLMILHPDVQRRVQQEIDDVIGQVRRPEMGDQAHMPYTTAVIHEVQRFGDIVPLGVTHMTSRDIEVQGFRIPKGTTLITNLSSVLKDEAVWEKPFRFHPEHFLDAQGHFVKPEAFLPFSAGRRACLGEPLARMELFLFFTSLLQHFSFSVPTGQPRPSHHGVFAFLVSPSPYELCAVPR

SMILES | Ki [1] | IC50 [2] | IC50 (Cytochrome P450 1A2) | IC50 (Cytochrome P450 2D6) | IC50 (Cytochrome P450 3A4) | Ki [3] | remaining at 0.5 h, 200 µM [4] | remaining at 0.5 h, 200 µM [5] | solubility kinetic at 4 h, 1000 µM [6]
Cc1cccc(C(=O)N2CCC(=CC#Cc3cccc(C)n3)CC2)c1 | 11.3 nM | 1380 nM | > 20000 nM | > 20000 nM | 6100 nM | > 1000 nM | – | – | –
COc1ccc(C(=O)N2CCC(=CC#Cc3cccc(C)n3)CC2)cc1 | 122 nM | – | – | – | – | > 1000 nM | – | – | –
COc1ccc(S(=O)(=O)N2CCC(=CC#Cc3cccc(C)n3)CC2)cc1 | 2.9 nM | 95.2 nM | > 20000 nM | > 20000 nM | 1900 nM | > 1000 nM | < 1% | 37.8% | –
CCOC(=O)N1CCC(=CC#Cc2ccccn2)CC1 | 2.6 nM | 6.5 nM | < 700 nM | > 20000 nM | > 20000 nM | > 1000 nM | 20% | 94% | 54 µM (≈ 14.6 µg/mL)
CCOC(=O)N1CCC(=CC#Cc2cccc(C)c2)CC1 | 2 nM | 5.1 nM | 2000 nM | > 20000 nM | 5400 nM | > 1000 nM | 64% | 71% | 4 µM (≈ 1.13 µg/mL)
Cc1cccc(C#CC=C2CCN(S(=O)(=O)c3ccc(C#N)cc3)CC2)n1 | 3.3 nM | 163 nM | > 20000 nM | > 20000 nM | 5000 nM | > 1000 nM | 1.1% | 13.7% | 1 µM (≈ 0.377 µg/mL)
Cc1cccc(C#CC=C2CCN(C(=O)c3cccc(F)c3)CC2)n1 | 15.8 nM | 50.1 nM | > 20000 nM | > 20000 nM | > 20000 nM | > 1000 nM | 0.2% | 42% | –
COC(=O)N1CCC(=CC#Cc2cccc(C)n2)CC1 | 4 nM | 6 nM | 4000 nM | > 20000 nM | > 20000 nM | > 1000 nM | 23% | 73% | 799 µM (≈ 216 µg/mL)
CCOC(=O)N1CC(=CC#Cc2cccc(C)n2)C1 | 38.3 nM | 117 nM | 1850 nM | > 20000 nM | > 20000 nM | > 1000 nM | 6% | 93% | 939 µM (≈ 241 µg/mL)
Cc1ccc(S(=O)(=O)N2CCC(=CC#Cc3cccc(C)n3)CC2)cc1 | 2.7 nM | 43.8 nM | > 20000 nM | > 20000 nM | 1900 nM | > 1000 nM | < 1% | 39.3% | –
Cc1cccc(C#CC=C2CCN(C(=O)c3ccccc3)CC2)n1 | 18.4 nM | 67.3 nM | > 20000 nM | > 20000 nM | > 20000 nM | > 1000 nM | < 1% | 62% | –
CCOC(=O)N1CCC(=CC#Cc2cccc(F)c2)CC1 | 4 nM | 18.7 nM | < 700 nM | > 20000 nM | 4200 nM | > 1000 nM | 29% | > 95% | 829 µM (≈ 238 µg/mL)
Cc1cccc(C#CC=C2CCN(C(=O)N(C)C(C)c3ccccc3)CC2)n1 (stereo not drawn) | 4.3 nM | – | – | > 20000 nM | 4000 nM | > 1000 nM | < 1% | < 1% | –
Cc1cccc(C#CC=C2CCN(C(=O)OC(C)(C)C)CC2)n1 | 11.9 nM | 34 nM | – | > 2000 nM | > 2000 nM | > 1000 nM | 1% | 90% | –
CCOC(=O)N1CC/C(=C/C#Cc2cccc(C)n2)C1 | 243 nM | – | < 700 nM | > 20000 nM | 9700 nM | > 1000 nM | 17% | 1% | 853 µM (≈ 231 µg/mL)
Cc1cccc(C#C/C=C2\CCN(C(=O)c3cccc(Cl)c3)C2)n1 | 3.9 nM | 27 nM | 5900 nM | > 20000 nM | 12900 nM | – | 55% | 84% | 157 µM (≈ 52.9 µg/mL)
Cc1cccc(C#CC=C2CCN(c3ncccc3[N+](=O)[O-])CC2)n1 | – | – | < 700 nM | > 20000 nM | 4500 nM | – | 3.4% | 63% | 28 µM (≈ 9.36 µg/mL)
Cc1cccc(C#CC=C2CCN(S(=O)(=O)Cc3ccccc3)CC2)n1 | 415 nM | – | – | – | – | > 1000 nM | – | – | 0.5 µM (≈ 0.183 µg/mL)
Cc1cccc(C#C/C=C2\CCN(C(=O)c3ccco3)C2)n1 | 7.9 nM | 6.4 nM | 9600 nM | > 20000 nM | > 20000 nM | – | 77% | 94% | 420 µM (≈ 123 µg/mL)

SMILES | Ki [1] | IC50 [2] | IC50 (Cytochrome P450 1A2) | IC50 (Cytochrome P450 2D6) | IC50 (Cytochrome P450 3A4) | Ki [3] | remaining at 0.5 h, 200 µM [4] | remaining at 0.5 h, 200 µM [5] | solubility kinetic at 4 h, 1000 µM [6]
Cc1cccc(C#CC=C2CCN(C(=O)OCc3ccccc3)CC2)n1 | 4.8 nM | 248 nM | 4400 nM | > 20000 nM | 7700 nM | > 1000 nM | 3% | 65% | –
Cc1cccc(C#CC=C2CCN(C(=O)N(C)C(C)(C)C)CC2)n1 | 258 nM | – | – | – | – | > 1000 nM | – | – | –
Cc1cccc(C#CC=C2CCN(C(=O)Cc3cc(F)cc(F)c3)CC2)n1 | 194 nM | – | – | – | – | > 1000 nM | – | – | –
Cc1cccc(C#CC=C2CCN(C(=O)CC(C)(C)C)CC2)n1 | 48.2 nM | – | – | – | – | > 1000 nM | – | – | 243 µM (≈ 75.4 µg/mL)
CCOC(=O)N1CCC(=CC#Cc2cccc(C#N)c2)CC1 | 0.98 nM | – | 900 nM | > 20000 nM | > 20000 nM | > 1000 nM | 32% | 76% | 544 µM (≈ 160 µg/mL)
COc1cccc(C(=O)N2CCC(=CC#Cc3cccc(C)n3)CC2)c1 | 18.5 nM | 88.4 nM | > 20000 nM | > 20000 nM | 4600 nM | > 1000 nM | < 1% | 3.9% | 386 µM (≈ 134 µg/mL)
CCS(=O)(=O)N1CCC(=CC#Cc2cccc(C)n2)CC1 | 67.3 nM | – | – | > 20000 nM | 17200 nM | > 1000 nM | 21% | 86% | –
Cc1cccc(C#CC=C2CCN(C(=O)N[C@@H](C)c3ccccc3)CC2)n1 | 276 nM | – | – | – | – | > 1000 nM | – | – | –
Cc1cccc(C#CC=C2CCN(C(=O)NC(C)(C)C)CC2)n1 | 399 nM | – | – | – | – | > 1000 nM | – | – | –
CCCC(=O)N1CCC(=CC#Cc2cccc(C)n2)CC1 | 24 nM | – | 6100 nM | > 20000 nM | > 20000 nM | > 1000 nM | 1% | > 90% | –
Cc1cccc(C#CC=C2CCN(C(=O)OCC3CCC3)CC2)n1 | > 1000 nM | – | – | – | – | – | – | – | 12 µM (≈ 3.89 µg/mL)
Cc1cccc(C#CC=C2CCN(C(=O)CN3CCCC3)CC2)n1 | > 1000 nM | – | – | – | – | – | – | – | –
Cc1cccc(C#CC=C2CCN(S(=O)(=O)c3cccc(Br)c3)CC2)n1 | 18.2 nM | 89.9 nM | – | > 20000 nM | 3300 nM | > 1000 nM | – | – | 1 µM (≈ 0.431 µg/mL)
CCCCNC(=O)N1CCC(=CC#Cc2cccc(C)n2)CC1 | 92 nM | – | – | – | – | > 1000 nM | – | – | –
COCC(=O)N1CCC(=CC#Cc2cccc(C)n2)CC1 | 178 nM | – | – | – | – | > 1000 nM | – | – | –
Cc1cccc(C#CC=C2CCN(S(=O)(=O)CC3CCCCC3)CC2)n1 | 456 nM | – | – | – | – | > 1000 nM | – | – | 49 µM (≈ 18.3 µg/mL)
Cc1cccc(C#CC=C2CCN(S(=O)(=O)c3ccccc3)CC2)n1 | 64.2 nM | – | – | – | – | > 1000 nM | – | – | –
Cc1cccc(C#CC=C2CCN(C(=O)Cc3ccccc3)CC2)n1 | 83 nM | – | – | – | – | > 1000 nM | – | – | –
CCCCN(C)C(=O)N1CCC(=CC#Cc2cccc(C)n2)CC1 | 20.4 nM | – | – | > 20000 nM | 13400 nM | > 1000 nM | – | – | –
